Assay results as given in ChEMBL document CHEMBL1123881, “Synthesis and antiarrhythmic activity of new 3-[2-(omega-aminoalkoxy)phenoxy]-4-phenyl-3-buten-2-ones and related compounds” (J Med Chem, 1987).
≈ marks a conversion by molar mass, not a printed value.

What was measured:
[1] = test system: Canis familiaris; assay: The compound was tested for antiarrhythmic activity in infarcted conscious dog through iv; format: functional; conditions: Canis lupus familiaris, Heart
Procedure, shortened: (§1)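 Beagle dogs of both sexes, 10-14 kg, coronary ligature under pentobarbital (30 mg/kg iv) with artificial ventilation. Next day, dogs without spontaneous arrhythmia get epinephrine 2-10 µg/kg iv (ear vein). Compound then given iv. ECG at 5-180 min, with epinephrine re-challenge at each time. Maximal ectopic beats/min counted before and after each dose, in 2-4 dogs.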

[2] = test system: Rattus norvegicus; assay: The compound was tested for antiarrhythmic activity ( protection against CaCl2 induced ventricular fibrillation ) in anesthetized rat.; format: functional; conditions: Heart
Procedure, shortened: (§2)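 Sprague-Dawley albino rats, 180-200 g, conscious or urethane-anesthetized (2.8 g/kg sc). Compound given via caudal or portal vein 2 min, or orally 60 min, before rapid iv 8% CaCl2 at 1 mL/kg. Lead II ECG monitored for fibrillation within 10 min. Five to ten rats per dose.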

[3] = test system: Canis familiaris; assay: Antiarrhythmic activity ( protection against epinephrine induced ventricular fibrillation ) in post infarcted conscious dog administered iv.; format: functional; conditions: Canis lupus familiaris, Heart
[4] = species: Mus musculus; assay: (§3) The compound was tested for effective concentration (intradermal injection) that caused local anesthesia in 50% of mice by tail-clip method; format: functional, organism-based
Procedure, shortened: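 Tail-clip test in albino CF1 mice of both sexes, 18-20 g. Intradermal tail injection of 0.1 mL/mouse about 1 cm from the root.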

[5] = test system: Rattus norvegicus; assay: Antiarrhythmic activity (protection against CaCl2 induced ventricular fibrillation) in anesthetized rat administered through portal vein (ipv); format: functional; conditions: Heart; procedure, shortened: as §2
[6] = test system: Rattus norvegicus; assay: The compound was tested for blood electrolyte K+ in rat serum when induced through femoral vein (iv) at dose of 5 mg/kg; format: functional
Procedure, shortened: (§4)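 Sprague-Dawley rats of both sexes, 140-150 g. Serum K+ measured by flame photometry 1 h after iv dosing. Five rats per dose.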

[7] = The compound was tested for acute toxicity when given intravenously in rat; format: organism-based; conditions: in vivo, iv
Procedure, shortened: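 Sprague-Dawley rats of both sexes, 120-140 g, dosed intravenously; survivors observed for 1 week. LD50 derived by probit method, confidence limits at p = 0.05.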

[8] = test system: Mus musculus; assay: Antiarrhythmic activity ( protection against aconitine induced ventricular tachycardia) in anesthetized mouse administered through iv.; format: functional; conditions: Heart
Procedure, shortened: (§5)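 Albino CF1 mice of both sexes, 20-22 g, pentobarbital-anesthetized (60 mg/kg ip), lead II ECG. Dosing iv (caudal vein) 2 min or orally 60 min before aconitine infusion, 8 µg/mL at 0.32 mL/min for 3 min. ECG read every 10 s. Endpoint is time to initial arrhythmia and to ventricular tachycardia. Ten mice per dose; probit analysis.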

[9] = test system: Rattus norvegicus; assay: The compound was tested for activity on heart rate in anesthetized rat when induced through femoral vein (iv) at dose of 1 mg/kg; format: functional
Procedure, shortened: (§6)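 Heart rate in anesthetized rats, given iv (femoral vein) or into the portal vein. Rate recorded a few seconds before drug administration.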

[10] = test system: Rattus norvegicus; assay: The compound was tested for activity on heart rate in anesthetized rat when induced through portal vein (ipv) at dose of 1 mg/kg; format: functional; procedure, shortened: as §6
[11] = The compound was tested for acute toxicity when given intraperitoneally in mouse.; format: organism-based; conditions: in vivo, ip
Procedure, shortened: (§7)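 Albino CF1 mice of both sexes, 18-20 g, dosed intraperitoneally; survivors observed for 1 week; ten mice per dose. LD50 derived by probit method, confidence limits at p = 0.05.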

[12] = test system: Rattus norvegicus; assay: Antiarrhythmic activity ( protection against CaCl2 induced ventricular fibrillation ) in conscious rat administered orally (po); format: functional; conditions: Heart; procedure, shortened: as §2
[13] = test system: Mus musculus; assay: Antiarrhythmic activity ( protection against aconitine induced ventricular tachycardia) in anesthetized mouse administered perorally; format: functional; conditions: Heart, po; procedure, shortened: as §5
[14] = species: Oryctolagus cuniculus; assay: Tested in vitro for antiarrhythmic activity in isolated rabbit atria; format: functional; conditions: Heart
Procedure, shortened: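 Atria from New Zealand rabbits in oxygenated Ringer-Locke at 29 °C, paced with 10-ms, 10-V rectangular pulses at rising frequency to find the maximum driven frequency. This was remeasured before and 10, 15 and 20 min after drug addition. Dose-response curves on the same tissue, repeated 3-5 times. EC values by probit.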

[15] = test system: Mus musculus; assay: Antiarrhythmic activity ( protection against aconitine induced initial arrhythmia ) in anesthetized mouse administered perorally; format: functional; conditions: Heart, po; procedure, shortened: as §5
[16] = test system: Mus musculus; assay: Antiarrhythmic activity ( protection against aconitine induced initial arrhythmia ) in anesthetized mouse administered through iv.; format: functional; conditions: Heart; procedure, shortened: as §5
[17] = test system: Rattus norvegicus; assay: Antiarrhythmic activity ( protection against CaCl2 induced ventricular fibrillation ) in conscious rat administered intravenously; format: functional; conditions: Heart, iv; procedure, shortened: as §2
[18] = test system: Rattus norvegicus; assay: Antiarrhythmic activity ( protection against CaCl2 induced ventricular fibrillation ) in anesthetized rat administered intravenously; format: functional; conditions: Heart, iv; procedure, shortened: as §2
[19] = The compound was tested for acute toxicity when given intraperitoneally in mouse; format: organism-based; conditions: in vivo, ip; procedure, shortened: as §7
[20] = test system: Rattus norvegicus; assay: The compound was tested for activity on heart rate in anesthetized rat when induced through portal vein (ipv),at 14 mg/kg; format: functional; procedure, shortened: as §6
[21] = test system: Canis familiaris; assay: Antiarrhythmic activity ( protection against epinephrine induced ventricular fibrillation ) in post infarcted conscious dog administered iv(ear or caudal vein); format: functional; conditions: Canis lupus familiaris, Heart
[22] = test system: Mus musculus; assay: Antiarrhythmic activity ( protection against aconitine induced initial arrhythmia ) in anesthetized mouse administered through iv(ear or caudal vein); format: functional; conditions: Heart; procedure, shortened: as §5
[23] = test system: Mus musculus; assay: Antiarrhythmic activity ( protection against aconitine induced ventricular tachycardia) in anesthetized mouse administered through iv(ear or caudal vein); format: functional; conditions: Heart; procedure, shortened: as §5
[24] = test system: Canis familiaris; assay: The compound was tested for antiarrhythmic activity in infarcted conscious dog through iv(ear or caudal vein); format: functional; conditions: Canis lupus familiaris, Heart; procedure, shortened: as §1
[25] = test system: Rattus norvegicus; assay: Activity on heart rate in anesthetized rat when induced through femoral vein (iv), at 5 mg/kg; format: functional; procedure, shortened: as §6
[26] = test system: Rattus norvegicus; assay: The compound was tested for blood electrolyte K+ in rat serum when induced through femoral vein (iv),at 20 mg/kg; format: functional; procedure, shortened: as §4
[27] = test system: Rattus norvegicus; assay: The compound was tested for blood electrolyte K+ in rat serum when induced through femoral vein (iv) at a dose of 5 mg/kg; format: functional; procedure, shortened: as §4
[28] = test system: Rattus norvegicus; assay: The compound was tested for activity on heart rate in anesthetized rat when induced through femoral vein (iv) at a dose of 1 mg/kg; format: functional; procedure, shortened: as §6
[29] = test system: Mus musculus; assay: Antiarrhythmic activity (protection against aconitine induced initial arrhythmia) in anesthetized mouse administered through iv.; format: functional; conditions: Heart; procedure, shortened: as §5
[30] = test system: Rattus norvegicus; assay: The compound was tested for activity on heart rate in anesthetized rat when induced through portal vein (ipv) at a dose of 2 mg/kg; format: functional; procedure, shortened: as §6
[31] = test system: Mus musculus; assay: Antiarrhythmic activity (protection against aconitine induced ventricular tachycardia) in anesthetized mouse administered through iv.; format: functional; conditions: Heart; procedure, shortened: as §5
[32] = species: Mus musculus; assay: as §3; format: functional, organism-based; remark: listed apart in the source

SMILES | LD50 [7] [mg/kg] | LD50 [11] [mg/kg] | EC30 [14] [µg/mL] | ED50 [18] [mg/kg] | LD50 [19] [mg/kg] | further results
CCN(CC)CCCOc1ccccc1O/C(=C/c1ccccc1)C(C)=O | 11.1 | 95 | 0.41 (≈ 1.12 µM) |  |  | ED50 [1]: 1 mg/kg; ED50 [2]: 0.18 mg/kg; ED50 [3]: 1 mg/kg; EC50 [4]: 0.0099 µg/mL (≈ 0.0269 µM); ED50 [5]: 0.6 mg/kg; Activity [6]: -8%; ED50 [8]: 4.9 mg/kg; Activity [9]: -6%; Activity [10]: 4%; ED50 [12]: 35 mg/kg; ED50 [13]: 83 mg/kg; ED50 [15]: 82 mg/kg; ED50 [16]: 4.3 mg/kg; ED50 [17]: 0.3 mg/kg
CC(=O)/C(=C\c1ccccc1)Oc1cc(Cl)ccc1OCCN1CCCCC1 |  | 185 | 3 (≈ 7.5 µM) | 0.9 |  | 
CCN(CC)CCOc1ccccc1OCC(C)O (centres undefined) |  |  | 15 (≈ 56.1 µM) | 7.1 | 187 | 
CCN(CC)CCOc1ccccc1OCC(C)=O |  |  | 15 (≈ 56.5 µM) | 7 | 125 | 
CC(=O)/C(=C\c1ccccc1)Oc1ccccc1OCCN1CCCC1 |  |  | 3 (≈ 8.54 µM) | 1 | 45 | 
CCN(CC)CCOc1ccccc1O/C(=C/c1ccccc1)C(C)O (centres undefined) |  | 110 | 1.9 (≈ 5.34 µM) | 1.5 |  | 
CCN(CC)CCOc1ccccc1O/C(=C/c1ccccc1)C(=O)c1ccccc1 |  |  | 2.8 (≈ 6.74 µM) |  | 125 | 
CC(=O)/C(=C\c1ccccc1)Oc1ccccc1OCCCN(C(C)C)C(C)C | 11.4 | 60 | 0.32 (≈ 0.809 µM) | 0.1 |  | 
CC(=O)/C(=C\c1ccccc1)Oc1ccc(OCC(O)CNC(C)(C)C)cc1 (centres undefined) |  |  | 2.8 (≈ 7.3 µM) | 3.5 |  | 
CC(=O)/C(=C\c1ccccc1)Oc1ccccc1OCCCN(C)C | 13.5 | 110 | 3 (≈ 8.84 µM) |  |  | 
CC(=O)/C(=C\c1ccccc1)Oc1ccccc1OCCCN1CCN(C)CC1 | 23.9 | 125 | 1.3 (≈ 3.3 µM) |  |  | 
CC(=O)/C(=C\c1ccccc1)Oc1ccccc1OCCN1CCOCC1 | 30 | 180 | 6 (≈ 16.3 µM) | 5 |  | 
CC(=O)/C(=C\c1ccccc1)Oc1ccccc1OCC(C)N(C)C (centres undefined) |  | 45 | 2 (≈ 5.89 µM) | 0.9 |  | 
CC(=O)/C(=C\c1ccccc1)Oc1ccccc1OCCCNC(C)(C)C | 12.5 | 63 | 2.3 (≈ 6.26 µM) |  |  | 
CC(=O)/C(=C\c1ccccc1)Oc1ccccc1OCCCN1CCCCC1 | 6.5 | 62 | 1.6 (≈ 4.22 µM) | 0.2 |  | 
CCN(CC)CCOc1ccccc1OC(Cc1ccccc1)C(C)O (centres undefined) |  |  | 2.5 (≈ 6.99 µM) | 1 | 85 | 
CCN(CC)CCOc1ccccc1OC(Cc1ccccc1)C(C)=O (centres undefined) | 11.7 |  | 10 (≈ 28.1 µM) | 0.75 | 92 | 
CC(=O)/C(=C\c1ccccc1)Oc1ccc(OCC(C)N(C)C)cc1 (centres undefined) |  | 100 | 3.5 (≈ 10.3 µM) | 3 |  | 
CCN(CC)CCOc1ccc(O/C(=C/c2ccccc2)C(C)=O)cc1 |  | 163 | 3 (≈ 8.49 µM) | 2 |  | 
CC(=O)/C(=C\c1ccccc1)Oc1ccccc1OCC(O)CNC(C)(C)C (centres undefined) | 17 | 80 | 0.51 (≈ 1.33 µM) |  |  | 
CC(=O)/C(=C\c1ccccc1)Oc1ccccc1OCCN(C(C)C)C(C)C | 10.1 |  | 1 (≈ 2.62 µM) | 0.5 | 125 | 
CC(=O)/C(=C\c1ccccc1)Oc1ccccc1OCCN1CCCCC1 | 11.2 |  | 3 (≈ 8.21 µM) |  | 63 | 
CC(=O)/C(=C\c1ccccc1)Oc1cc(Cl)ccc1OCCN(C(C)C)C(C)C |  | 165 | 2 (≈ 4.81 µM) | 0.62 |  | 
C/C=C(/Oc1ccccc1OCCN(CC)CC)C(C)=O |  | 80 | 5 (≈ 17.2 µM) | 3 |  | 
CC(=O)/C(=C\c1ccccc1)Oc1ccccc1OCC(O)CN1CCN(C)CC1 (centres undefined) |  | 175 | 10 (≈ 24.4 µM) | 7.5 |  | 
CCN(CC)CCOc1ccc(Cl)cc1O/C(=C/c1ccccc1)C(C)=O |  | 170 | 2 (≈ 5.16 µM) | 0.6 |  | 
CCN(CC)CCNC(=O)c1ccc(N)cc1 [PROCAINAMIDE] | 121 |  | 45.8 (≈ 195 µM) | 48.1 | 312 | 
C=C[C@H]1CN2CC[C@H]1C[C@@H]2[C@@H](O)c1ccnc2ccc(OC)cc12 [QUINIDINE] |  |  | 3.9 (≈ 12 µM) |  |  | Activity [20]: -36%; ED50 [21]: 1 mg/kg; ED50 [22]: 15.2 mg/kg; ED50 [5]: 13.5 mg/kg; ED50 [23]: 14 mg/kg; ED50 [24]: 5.5 mg/kg; Activity [25]: -30%; ED50 [12]: 47.7 mg/kg; Activity [26]: 3%; ED50 [13]: 158 mg/kg; ED50 [15]: 122 mg/kg; ED50 [17]: 3.2 mg/kg
CCN(CC)CCOc1ccccc1O/C(=C/c1ccccc1)C(C)=O [ZOCAINONE] | 8.9 | 72 | 0.7 (≈ 1.98 µM) | 0.46 |  | ED50 [1]: 2 mg/kg; Activity [27]: 12%; Activity [28]: -15%; ED50 [29]: 7.5 mg/kg; ED50 [3]: 2 mg/kg; ED50 [5]: 2.3 mg/kg; Activity [30]: -1%; ED50 [31]: 11 mg/kg; EC50 [32]: 0.01 µg/mL (≈ 0.0283 µM); ED50 [12]: 13.6 mg/kg; ED50 [13]: 149 mg/kg; ED50 [15]: 132 mg/kg; ED50 [17]: 0.88 mg/kg
